Reference: ChEMBL document CHEMBL1157813, “Novel irreversible fluorescent probes targeting the 18 kDa translocator protein: synthesis and biological characterization” (J Med Chem, 2010)
Active and inactive are the calls of the source. The rule behind the calls is not given here.

How the values were obtained:
[1] = molecular target: T1, Translocator protein (Rattus norvegicus, UniProt P16257); assay: Displacement of [3H]Ro5-4864 from TSPO in rat kidney mitochondrial membrane; assay type: cell membranes
T1 sequence (P16257 whole entry, looked up): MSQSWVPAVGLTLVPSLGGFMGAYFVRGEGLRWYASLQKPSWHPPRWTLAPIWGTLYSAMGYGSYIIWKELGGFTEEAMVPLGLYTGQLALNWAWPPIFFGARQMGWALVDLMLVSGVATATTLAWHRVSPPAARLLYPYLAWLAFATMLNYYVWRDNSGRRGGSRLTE
Method in brief: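 IC50 and Ki taken from displacement curves. Bound radioactivity expressed as percent of specific binding. Triplicate determinations pooled from three independent experiments.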

[2] = molecular target: T1, Translocator protein; assay: Irreversible binding affinity to TSPO in rat kidney mitochondrial membrane; assay type: cell membranes
Method in brief: (§1)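 Rat kidney membranes preincubated with ligand (1 nM to 1 μM) for 0, 10, 30, 60, 90 or 180 min in binding buffer. Stopped with ice-cold 50 mM Tris/HCl pH 7.4, centrifuged 13000g 15 min at 4 °C, pellets washed twice. Residual [3H]Ro 5-4864 binding then measured at 65 μg protein/tube. ln B/B0 plotted against time. Kd and K2 taken from a 1/Kobs vs 1/[D] plot. Duplicates, three experiments.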

[3] = molecular target: Translocator protein (Homo sapiens) (UniProt P30536); assay: Irreversible binding affinity to TSPO in human U87MG cells at 100 to 500 nM after 20 mins in presence of 10 uM Ro5-4864; assay type: cell-based; settings: U-87MG ATCC
Chain of Translocator protein (Homo sapiens) (P30536 whole entry): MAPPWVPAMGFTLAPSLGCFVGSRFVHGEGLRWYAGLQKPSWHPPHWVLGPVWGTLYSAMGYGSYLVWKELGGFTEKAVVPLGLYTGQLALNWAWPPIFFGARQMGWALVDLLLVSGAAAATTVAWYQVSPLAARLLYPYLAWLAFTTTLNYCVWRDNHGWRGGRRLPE
Method in brief: (§2)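 U87MG cells grown in RPMI 1640 with 10% FBS, seeded at 4 × 10^4 cells/well for 24 h. Some wells pretreated with 10 μM Ro 5-4864, then given probe (100, 250, 500 nM) for 20 or 90 min at 37 °C, 5% CO2. Four washes in medium with cysteine, then PBS. Fluorescence read at Ex 485/Em 535 nm. Mean ± SEM, at least three experiments in duplicate.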

[4] = molecular target: Translocator protein (Rattus norvegicus) (UniProt P16257); assay: Displacement of [3H]Ro5-4864 from TSPO in rat kidney mitochondrial membrane at 1 to 1000 nM; assay type: cell membranes; settings: TDE = time-dependent effect; method in brief: as §1
Chain of Translocator protein (Rattus norvegicus) (P16257 whole entry, looked up): as the sequence (P16257 whole entry, looked up) above

[5] = molecular target: Translocator protein (Homo sapiens) (UniProt P30536); assay: Irreversible binding affinity to TSPO in human U87MG cells at 100 to 500 nM after 90 mins in presence of 10 uM Ro5-4864; assay type: cell-based; settings: U-87MG ATCC; method in brief: as §2
[6] = molecular target: Translocator protein (Rattus norvegicus) (UniProt P16257); assay: Displacement of [3H]Ro5-4864 from TSPO in rat kidney mitochondrial membrane after 180 mins; assay type: cell membranes; method in brief: as §1

Row | Structure (SMILES) | IC50 [1] [nM] | Ki [1] [nM] | Kd [2] [nM] | Activity [3] | Activity [4] | Activity [5] | Activity [6]
1 | O=C(NCCCCCCNc1ccc([N+](=O)[O-])c2nonc12)C(=O)c1c(-c2ccccc2)[nH]c2ccc(N=C=S)cc12 | 42.2 | 37.6 | 8.31 | inactive | tde | Active | Dose-dependent effect
2 | CCCN(CCC)C(=O)C(=O)c1c(-c2ccccc2)[nH]c2ccc(N=C=S)cc12 | 45.6 | 37.9 | 3.17 |  | tde |  | Dose-dependent effect
3 | CCCCCCN(CCCCCC)C(=O)C(=O)c1c(-c2ccccc2)[nH]c2ccc(N=C=S)cc12 | 59.7 | 49.5 | 5.07 |  | tde |  | Dose-dependent effect
